Active and inactive are the calls of the source. No cut-off for these calls is given here.
How the values were obtained:
[1] = target: Cruzipain (Trypanosoma cruzi) (UniProt P25779); experiment: Inhibition of recombinant Trypanosoma cruzi cruzain at 2.5 uM using Z-FR-AMC as substrate and measured at 12 sec interval for 5 mins without preincubation by fluorimetric analysis relative to control
Outline: (§1)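 Recombinant rhodesain or cruzain (1 nM) in 0.1 M sodium acetate pH 5.5, 0.01% Triton X-100, 1 mM β-mercaptoethanol. Compound at a single concentration, either without or after 10 min enzyme pre-incubation. Z-FR-AMC 2.5 µM, read at 340/440 nm every 12 s for 5 min. Inhibition is relative to DMSO, with E-64 as positive control. Done in duplicate (primary screen) or triplicate.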

[2] = target: Cruzipain (Trypanosoma cruzi) (UniProt P25779); experiment: Inhibition of recombinant Trypanosoma cruzi cruzain at 5 uM using Z-FR-AMC as substrate and measured at 12 sec interval for 5 mins without preincubation by fluorimetric analysis relative to control
Outline: as §1, with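 “pre-incubation.” for “pre-incubation. Z-FR-AMC 2.5 µM, read at 340/440 nm every 12 s for 5 min.”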

[3] = target: Cruzipain (Trypanosoma cruzi) (UniProt P25779); experiment: Inhibition of recombinant Trypanosoma cruzi cruzain at 2.5 uM using Z-FR-AMC as substrate preincubated for 10 mins followed by substrate addition and measured at 12 sec interval for 5 mins by fluorimetric analysis relative to control; settings: time 15.0 min; outline: as §1
[4] = target: Cruzipain (Trypanosoma cruzi) (UniProt P25779); experiment: Inhibition of recombinant Trypanosoma cruzi cruzain at 5 uM using Z-FR-AMC as substrate preincubated for 10 mins followed by substrate addition and measured at 12 sec interval for 5 mins by fluorimetric analysis relative to control; settings: time 15.0 min
Outline: as §1, with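 “pre-incubation.” for “pre-incubation. Z-FR-AMC 2.5 µM, read at 340/440 nm every 12 s for 5 min.”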

[5] = target: Rhodesain (Trypanosoma brucei rhodesiense) (UniProt Q95PM0); experiment: Inhibition of recombinant Trypanosoma brucei rhodesain expressed in Pichia pastoris at 5 uM using Z-FR-AMC as substrate and measured at 12 sec interval for 5 mins without preincubation by fluorimetric analysis relative to control
Chain of Rhodesain (Trypanosoma brucei rhodesiense) (Q95PM0 1-450): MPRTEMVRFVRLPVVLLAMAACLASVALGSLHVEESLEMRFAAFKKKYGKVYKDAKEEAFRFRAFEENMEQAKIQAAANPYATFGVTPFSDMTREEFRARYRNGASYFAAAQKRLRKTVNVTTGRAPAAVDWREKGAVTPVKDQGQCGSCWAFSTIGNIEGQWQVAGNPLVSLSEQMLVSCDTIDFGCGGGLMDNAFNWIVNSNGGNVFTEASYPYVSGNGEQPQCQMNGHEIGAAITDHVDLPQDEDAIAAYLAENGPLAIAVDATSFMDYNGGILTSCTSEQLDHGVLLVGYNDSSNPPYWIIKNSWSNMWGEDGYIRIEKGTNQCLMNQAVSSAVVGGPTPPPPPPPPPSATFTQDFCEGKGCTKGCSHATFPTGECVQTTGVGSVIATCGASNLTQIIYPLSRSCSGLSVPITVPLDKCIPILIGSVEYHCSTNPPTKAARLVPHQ
Outline: as §1, with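 “pre-incubation.” for “pre-incubation. Z-FR-AMC 2.5 µM, read at 340/440 nm every 12 s for 5 min.”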

[6] = target: Rhodesain (Trypanosoma brucei rhodesiense) (UniProt Q95PM0); experiment: Inhibition of recombinant Trypanosoma brucei rhodesain expressed in Pichia pastoris at 5 uM using Z-FR-AMC as substrate preincubated for 10 mins followed by substrate addition and measured at 12 sec interval for 5 mins by fluorimetric analysis relative to control; settings: time 15.0 min
Outline: as §1, with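 “pre-incubation.” for “pre-incubation. Z-FR-AMC 2.5 µM, read at 340/440 nm every 12 s for 5 min.”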

[7] = tested on: Trypanosoma brucei rhodesiense; experiment: Trypanocidal activity against Trypanosoma brucei rhodesiense STI B900 assessed as reduction in parasite viability; assay type: functional, organism-based
[8] = target: Rhodesain (Trypanosoma brucei rhodesiense) (UniProt Q95PM0); experiment: Inhibition of recombinant Trypanosoma brucei rhodesain expressed in Pichia pastoris at 2.5 uM using Z-FR-AMC as substrate and measured at 12 sec interval for 5 mins without preincubation by fluorimetric analysis relative to control
Outline: (§2)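 Run with no pre-incubation or with 10 min enzyme-compound pre-incubation. Fluorescence read at 340/440 nm. Concentration was set by solubility under assay conditions. Inhibition is against DMSO, with E-64 as positive control; triplicate.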

[9] = tested on: Trypanosoma brucei brucei; experiment: Trypanocidal activity against Trypanosoma brucei brucei Squib 427 assessed as reduction in parasite viability; assay type: functional, organism-based
[10] = target: Rhodesain (Trypanosoma brucei rhodesiense) (UniProt Q95PM0); experiment: Inhibition of recombinant Trypanosoma brucei rhodesain expressed in Pichia pastoris at 2.5 uM using Z-FR-AMC as substrate preincubated for 10 mins followed by substrate addition and measured at 12 sec interval for 5 mins by fluorimetric analysis relative to control; settings: time 15.0 min; outline: as §2
Trypanosoma cruzi [11] = experiment: Trypanocidal activity against Trypanosoma cruzi Tulahuen C4 assessed as reduction in parasite viability; assay type: functional, organism-based
cathepsin S [12] = target: T1, cathepsin S (Homo sapiens, UniProt P25774); experiment: Inhibition of recombinant human cathepsin S expressed in Escherichia coli at 50 uM using Z-VVR-AMC as substrate preincubated for 10 mins followed by substrate addition and measured after 15 mins by microplate reader based assay relative to control; settings: probe Z-VVR-AMC, in the assay text read “preincubated for 5 mins” for “preincubated for 10 mins”, time 20 min
T1 sequence (P25774 whole entry): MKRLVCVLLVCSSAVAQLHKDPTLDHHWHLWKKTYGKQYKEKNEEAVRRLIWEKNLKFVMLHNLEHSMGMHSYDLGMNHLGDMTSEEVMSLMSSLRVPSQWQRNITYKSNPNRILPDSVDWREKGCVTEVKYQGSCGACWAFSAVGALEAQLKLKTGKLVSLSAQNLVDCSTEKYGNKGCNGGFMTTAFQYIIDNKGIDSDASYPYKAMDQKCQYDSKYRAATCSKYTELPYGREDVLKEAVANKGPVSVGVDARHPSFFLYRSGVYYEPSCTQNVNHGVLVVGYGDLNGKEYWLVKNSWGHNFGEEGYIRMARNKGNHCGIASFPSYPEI
Outline: (§3)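 Run with or without 5 min compound–enzyme pre-incubation. AMC fluorescence at 380/460 nm over 15 min. Inhibition relative to DMSO (2% final); E64 1 µM as positive control. Two independent experiments, each in triplicate.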

Cruzipain [13] = target: T2, Cruzipain (Trypanosoma cruzi, UniProt P25779); experiment: Inhibition of recombinant Trypanosoma cruzi cruzain using Z-FR-AMC as substrate and measured at 12 sec interval for 5 mins without preincubation by fluorimetric analysis
T2 sequence (P25779 whole entry): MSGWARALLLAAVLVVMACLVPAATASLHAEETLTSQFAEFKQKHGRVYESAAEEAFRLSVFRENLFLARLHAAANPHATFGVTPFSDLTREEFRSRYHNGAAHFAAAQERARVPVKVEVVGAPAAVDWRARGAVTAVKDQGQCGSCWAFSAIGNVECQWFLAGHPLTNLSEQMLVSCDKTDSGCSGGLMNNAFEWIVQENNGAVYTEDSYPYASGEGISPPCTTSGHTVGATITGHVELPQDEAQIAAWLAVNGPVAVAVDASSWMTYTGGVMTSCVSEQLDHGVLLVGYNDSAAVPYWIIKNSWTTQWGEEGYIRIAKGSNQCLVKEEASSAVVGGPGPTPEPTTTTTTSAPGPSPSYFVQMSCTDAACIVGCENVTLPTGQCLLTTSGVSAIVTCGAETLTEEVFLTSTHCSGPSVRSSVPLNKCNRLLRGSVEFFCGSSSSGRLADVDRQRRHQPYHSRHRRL
Outline: (§4)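 Cruzain (recombinant, 1 nM) in 0.1 M sodium acetate pH 5.5 with 0.01% Triton X-100 and 1 mM β-mercaptoethanol; Z-FR-AMC 2.5 µM, read at 340/440 nm every 12 s for 5 min, with or without 10 min enzyme–compound pre-incubation. […] For mechanism and Ki, 0.3–20.0 µM substrate and five inhibitor levels were used, with Lineweaver-Burk plots.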

[14] = target: Cruzipain (Trypanosoma cruzi) (UniProt P25779); experiment: Inhibition of recombinant Trypanosoma cruzi cruzain at 50 uM preincubated with BSA for 5 mins followed by incubation with enzyme for 5 mins followed by substrate addition relative to control; settings: time 10.0 min
Outline: (§5)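 For BSA sensitivity, compound was held 5 min with BSA (2 mg/mL in 0.001% Triton X-100), then 5 min with 1 nM cruzain, before substrate was added and activity monitored. Parallel runs omitted BSA under otherwise identical conditions.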

Trypanosoma cruzi [15] = experiment: Trypanocidal activity against Trypanosoma cruzi Y strain trypomastigotes infected in C57BL/6 mouse peritoneal macrophage assessed as reduction in number of trypomastigotes release at 50 uM and measured after day 3 to day 11 post-infection by Neubauer chamber method; assay type: functional, organism-based; settings: time 11.0 day
Outline: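 Thioglycolate-elicited peritoneal macrophages from female C57BL/6 mice, 2 × 10^5/well, infected 2 h at 37°C with Y strain trypomastigotes at 5:1 (parasite:cell) and washed. They were then held with compound (3.125–50 µM) or IFN-γ 100 ng/mL. Trypomastigotes released into the supernatant were counted in a Neubauer chamber at several days after infection. Three independent experiments, each in triplicate.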

[16] = target: Cruzipain (Trypanosoma cruzi) (UniProt P25779); experiment: Inhibition of recombinant Trypanosoma cruzi cruzain at 50 uM preincubated for 10 mins in presence of 0.1% Triton X-100 relative to control
Outline: (§6)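 To test detergent sensitivity, cruzain was pre-incubated 10 min at room temperature with compound with no Triton X-100, 0.01% or 0.1% Triton X-100. Cleavage of Z-FR-AMC was then followed at pH 5.5 in acetate buffer. Percent inhibition was compared across detergent levels.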

cathepsin S [17] = target: T1, cathepsin S; experiment: Inhibition of recombinant human cathepsin S expressed in Escherichia coli at 50 uM using Z-VVR-AMC as substrate and measured after 15 mins without preincubation by microplate reader based assay relative to control; settings: probe Z-VVR-AMC; outline: as §3
[18] = target: Cruzipain (Trypanosoma cruzi) (UniProt P25779); experiment: Inhibition of recombinant Trypanosoma cruzi cruzain at 50 uM preincubated for 10 mins in presence of 0.01% Triton X-100 relative to control; outline: as §6
[19] = target: Cruzipain (Trypanosoma cruzi) (UniProt P25779); experiment: Inhibition of recombinant Trypanosoma cruzi cruzain at 100 uM using Z-FR-AMC as substrate preincubated for 10 mins followed by substrate addition and measured at 12 sec interval for 5 mins by fluorimetric analysis relative to control; settings: time 15.0 min; outline: as §1
[20] = target: Rhodesain (Trypanosoma brucei rhodesiense) (UniProt Q95PM0); experiment: Inhibition of recombinant Trypanosoma brucei rhodesain expressed in Pichia pastoris at 100 uM using Z-FR-AMC as substrate and measured at 12 sec interval for 5 mins without preincubation by fluorimetric analysis relative to control; outline: as §2
Cruzipain [21] = target: T2, Cruzipain; experiment: Competitive inhibition of recombinant Trypanosoma cruzi cruzain by Lineweaver-Burk plot analysis; outline: as §4
cathepsin B [22] = target: T3, cathepsin B (Rattus norvegicus, UniProt P00787); experiment: Inhibition of rat cathepsin B at 50 uM using Z-FR-AMC as substrate measured after 15 mins without preincubation by microplate reader based assay relative to control; settings: probe Z-FR-AMC
T3 sequence (P00787 whole entry): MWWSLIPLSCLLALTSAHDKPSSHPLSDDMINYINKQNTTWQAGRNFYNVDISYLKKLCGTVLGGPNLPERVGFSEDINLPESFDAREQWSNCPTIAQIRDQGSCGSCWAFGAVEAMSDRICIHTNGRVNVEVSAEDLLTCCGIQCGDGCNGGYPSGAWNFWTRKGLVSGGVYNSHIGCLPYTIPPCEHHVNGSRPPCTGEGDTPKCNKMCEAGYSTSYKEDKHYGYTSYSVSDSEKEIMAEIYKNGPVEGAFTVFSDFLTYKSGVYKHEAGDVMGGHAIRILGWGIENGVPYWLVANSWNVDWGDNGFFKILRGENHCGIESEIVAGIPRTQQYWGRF
Outline: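 Rat cathepsin B (20 nM) at 25°C in 100 mM sodium phosphate, 100 mM NaCl, 1 mM EDTA, 1 mM DTT, 0.01% CHAPS. Compound pre-incubated 0 or 5 min with enzyme; Z-FR-AMC 50 µM, ex 380/em 440 nm, monitored 15 min. Inhibition is versus 2% DMSO, with 1 µM E64 control. Two independent experiments in triplicate.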

[23] = target: Cruzipain (Trypanosoma cruzi) (UniProt P25779); experiment: Inhibition of recombinant Trypanosoma cruzi cruzain at 50 uM preincubated with enzyme for 5 mins followed by substrate addition in absence of BSA relative to control; outline: as §5
[24] = target: Cruzipain (Trypanosoma cruzi) (UniProt P25779); experiment: Inhibition of recombinant Trypanosoma cruzi cruzain at 50 uM preincubated for 10 mins in absence of Triton X-100 relative to control; outline: as §6
[25] = target: Rhodesain (Trypanosoma brucei rhodesiense) (UniProt Q95PM0); experiment: Inhibition of recombinant Trypanosoma brucei rhodesain expressed in Pichia pastoris at 100 uM using Z-FR-AMC as substrate preincubated for 10 mins followed by substrate addition and measured at 12 sec interval for 5 mins by fluorimetric analysis relative to control; settings: time 15.0 min; outline: as §2
Rhodesain = Rhodesain (Trypanosoma brucei rhodesiense, UniProt Q95PM0); experiment: Inhibition of recombinant Trypanosoma brucei rhodesain expressed in Pichia pastoris using Z-FR-AMC as substrate and measured at 12 sec interval for 5 mins without preincubation by fluorimetric analysis
Chain of Rhodesain (Q95PM0 whole entry): as the sequence (Q95PM0 1-450) above
Outline: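 Rhodesain (1 nM) with Z-FR-AMC (2.5 µM) in 0.1 M sodium acetate pH 5.5, 0.01% Triton X-100, 1 mM β-mercaptoethanol, with or without 10 min enzyme-compound pre-incubation. Fluorescence read at 340/440 nm. IC50 by four-parameter nonlinear regression from at least six concentrations in triplicate, with at least two independent runs. Mean ± SEM reported.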

[26] = target: Cruzipain (Trypanosoma cruzi) (UniProt P25779); experiment: Inhibition of recombinant Trypanosoma cruzi cruzain at 10 uM using Z-FR-AMC as substrate preincubated for 10 mins followed by substrate addition and measured at 12 sec interval for 5 mins by fluorimetric analysis relative to control; settings: time 15.0 min; outline: as §1
[27] = target: Rhodesain (Trypanosoma brucei rhodesiense) (UniProt Q95PM0); experiment: Inhibition of recombinant Trypanosoma brucei rhodesain expressed in Pichia pastoris at 10 uM using Z-FR-AMC as substrate and measured at 12 sec interval for 5 mins without preincubation by fluorimetric analysis relative to control; outline: as §1
[28] = target: Cruzipain (Trypanosoma cruzi) (UniProt P25779); experiment: Inhibition of recombinant Trypanosoma cruzi cruzain at 100 uM using Z-FR-AMC as substrate and measured at 12 sec interval for 5 mins without preincubation by fluorimetric analysis relative to control; outline: as §1
cathepsin B [29] = target: T3, cathepsin B; experiment: Inhibition of rat cathepsin B at 50 uM using Z-FR-AMC as substrate preincubated for 5 mins followed by substrate addition and measured after 15 mins by microplate reader based assay relative to control; settings: probe Z-FR-AMC
[30] = target: Rhodesain (Trypanosoma brucei rhodesiense) (UniProt Q95PM0); experiment: Inhibition of recombinant Trypanosoma brucei rhodesain expressed in Pichia pastoris at 10 uM using Z-FR-AMC as substrate preincubated for 10 mins followed by substrate addition and measured at 12 sec interval for 5 mins by fluorimetric analysis relative to control; settings: time 15.0 min; outline: as §1
[31] = target: Cruzipain (Trypanosoma cruzi) (UniProt P25779); experiment: Inhibition of recombinant Trypanosoma cruzi cruzain at 10 uM using Z-FR-AMC as substrate and measured at 12 sec interval for 5 mins without preincubation by fluorimetric analysis relative to control; outline: as §1

Chain of Cruzipain (Trypanosoma cruzi) (P25779 123-467 limits assumed): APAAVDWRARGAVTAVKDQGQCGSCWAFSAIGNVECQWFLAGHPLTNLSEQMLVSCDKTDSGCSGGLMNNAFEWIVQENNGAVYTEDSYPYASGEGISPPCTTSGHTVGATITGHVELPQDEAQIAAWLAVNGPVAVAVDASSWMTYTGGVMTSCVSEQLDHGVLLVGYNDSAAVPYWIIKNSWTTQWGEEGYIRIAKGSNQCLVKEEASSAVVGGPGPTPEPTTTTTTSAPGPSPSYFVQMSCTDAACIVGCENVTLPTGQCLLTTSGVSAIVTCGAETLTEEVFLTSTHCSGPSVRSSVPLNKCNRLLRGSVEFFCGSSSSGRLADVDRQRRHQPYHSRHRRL

**Q.** What does the source list for Cc1ccc(C(=O)c2oc3ccc4c(C)cc(=O)oc4c3c2C)cc1?
**A.** inhibition [1]: 3%; inhibition [2]: 53.6%; inhibition [3]: 11%; inhibition [4]: 69%; inhibition [5]: 60.4%; inhibition [6]: 77.1%; IC50 [7]: 32 µM; inhibition [8]: 8%; IC50 [9]: 32 µM; inhibition [10]: 12%; IC50 (Trypanosoma cruzi [11]): 32 µM

**Q.** How did the inhibition at 0.25 h, 50 µM (cathepsin S [12]) turn out when c1ccc(CNc2nc(Nc3ccccc3)nc3ccccc23)cc1 was run?
**A.** 4.5%

**Q.** And the IC50 (Cruzipain [13])?
**A.** 9 µM

**Q.** What about the inhibition [14] of the same compound?
**A.** 64.4%

**Q.** And the Activity (Trypanosoma cruzi [15])?
**A.** Active

**Q.** And the inhibition [16]?
**A.** 28.1%

**Q.** What about the inhibition at 0.25 h, 50 µM (cathepsin S [17]) of the same compound?
**A.** 14.8%

**Q.** And the inhibition [2]?
**A.** 70.8%

**Q.** What about the inhibition [4] of the same compound?
**A.** 82.3%

**Q.** And the inhibition [18]?
**A.** 89.8%

**Q.** What about the inhibition [19] of the same compound?
**A.** 90%

**Q.** And the inhibition [20]?
**A.** 85%

**Q.** And the Ki (Cruzipain [21])?
**A.** 1.4 µM

**Q.** And the inhibition at 0.25 h, 50 µM (cathepsin B [22])?
**A.** 28.6%

**Q.** What about the inhibition [5] of the same compound?
**A.** 67.1%

**Q.** What about the inhibition [23] of the same compound?
**A.** 70.2%

**Q.** What about the inhibition [24] of the same compound?
**A.** 82.4%

**Q.** And the inhibition [6]?
**A.** 82.8%

**Q.** And the inhibition [25]?
**A.** 94%

**Q.** And the IC50 (Rhodesain)?
**A.** 30 µM

**Q.** What about the inhibition [26] of the same compound?
**A.** 57%

**Q.** What about the inhibition [27] of the same compound?
**A.** 14%

**Q.** What about the inhibition [28] of the same compound?
**A.** 91%

**Q.** What about the inhibition at 0.25 h, 50 µM (cathepsin B [29]) of the same compound?
**A.** 27.5%

**Q.** And the inhibition [30]?
**A.** 9%

**Q.** And the inhibition [31]?
**A.** 62%

From ChEMBL document CHEMBL4665666, “Discovery and characterization of trypanocidal cysteine protease inhibitors from the 'malaria box'” (Eur J Med Chem, 2019)
